# Screening data: PubChem BioAssay, several laboratories
# Only some compounds are listed: those with a hit (about 3.4% of all), similar ones and a draw of the others.
# TAAR1 agonist: human TAAR1 agonism; Q96RJ0; CHO RD-HGA16 TAAR1, Fluo-8 calcium fluorescence; vehicle wells 0%, saturating PEA agonist 100%; activation, % at 3 µM; 0.99% of 360,000 active; AID 624467;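 active means activation above the mean activation of all test compounds in the run plus 3 SD, cut at about 38% in these data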
# Target sequence (Q96RJ0 whole entry, looked up): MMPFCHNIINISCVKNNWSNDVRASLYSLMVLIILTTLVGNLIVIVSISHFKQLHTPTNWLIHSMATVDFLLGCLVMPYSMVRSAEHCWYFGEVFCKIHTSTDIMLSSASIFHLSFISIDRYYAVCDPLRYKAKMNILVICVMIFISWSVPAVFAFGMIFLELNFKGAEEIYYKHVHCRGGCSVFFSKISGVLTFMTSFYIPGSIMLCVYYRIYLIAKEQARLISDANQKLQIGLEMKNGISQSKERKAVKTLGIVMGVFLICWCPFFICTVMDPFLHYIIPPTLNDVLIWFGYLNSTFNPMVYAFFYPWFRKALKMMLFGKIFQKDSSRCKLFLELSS
#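 System: CHO-derived RD-HGA16 cells with stable Gα16 and human TAAR1 / Times: 17-24 h plating, Fluo-8 75 min 37 °C, 30 min RT / Technique: calcium-sensitive Fluo-8 signal, excitation 470-495, emission 515-575 nm / Measure: % activation relative to PEA EC100 response / Benchmarks: DMSO and PEA EC100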
# LANA-H2A inh: blocks KSHV LANA binding to histone H2A/H2B; 0.6% of 320,000 active; inhibition, % (no concentration beside the values); cell-free LANA-H2A/H2B peptide, fluorescence polarization; Q9QR71; in the data active means inhibition mostly above about 10%, no sharp cut-off; inactive means mostly below about 6.7%
# GPR7 antagonist: blocks human GPR7 receptor signaling. P48145. GPR7-expressing cells, fluorescence antagonist assay. inhibition, % at 4.4 µM. 1.1% of 290,000 active. AID 1861; in the data active means inhibition above about 16%, passing the limit was not always enough;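 further: cells stimulated with the agonist NPW; 0% = agonist with vehicle and 100% = vehicle without agonist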
# TAAR1 antagonist: human TAAR1 antagonism; Q96RJ0; CHO RD-HGA16 TAAR1, Fluo-8 calcium fluorescence, antagonist; inhibition, % at 3 µM; 1.5% of 360,000 active;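 active means inhibition above a per-plate cutoff, the mean inhibition of test compounds on that plate plus 3 SD, cut at about 49% in these data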;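 further: 0% = DMSO plus EC80 beta-PEA response and 100% = DMSO alone without agonist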
#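 System: CHO RD-HGA16 cells bearing hTAAR1. Reagent: EC80 β-phenethylamine stimulus. Schedule: seeding 17-24 h prior, 75-min 37 °C, 30-min RT dye loading. Signal: Fluo-8 intracellular calcium dye fluorescence, real-time kinetic reads. Read-out: % inhibition from peak post-agonist over basal fluorescence ratio. Benchmarks: vehicle wells and EC80 agonist wells. Replicates: n of 1.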
# TRPML3 agonist: agonists of human TRPML3 channel | 0.29% of 220,000 active | Q8TDD5 | HEK293 TRPML3-YFP, Fluo-8 calcium fluorescence; 100% = the carbachol control signal | activation, % at 3 µM;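 active means activation above its plate's cutoff, the mean activation of the plate's test wells plus 3 SD, cut at about 12% in these data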;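 further: 0% = DMSO only wells and 100% = carbachol wells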
#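 system = HEK293 cells stably carrying human TRPML3-YFP | doses = one concentration, 3 µM nominal, 0.3% DMSO | timing = dye loading 1 h 37 °C then 30 min ambient, 125 s read | detection = Fluo-8 calcium dye fluorescence, ex 470-495, em 515-575 nm | benchmarks = high control carbachol 87 µM, low control DMSO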
# TRPN1 ag: agonists of zebrafish TRPN1 channel; AID 1424; HEK293 zebrafish TRPN1-YFP, Fluo-8 calcium fluorescence; 100% = response to 87 µM carbachol; activation, % at 3 µM; 0.18% of 220,000 active;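 active means activation above its plate's cutoff, the mean activation of test wells on that plate plus 3 SD, cut at about 19% in these data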;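 further: 0% = DMSO alone and 100% = 87 µM carbachol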
#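 Assay system: Zebrafish TRPN1-YFP in HEK293 cells | Incubation: Dye loading 1 h at 37 °C, then 30 min room temperature | Measured by: Kinetic Fluo-8 fluorescence, ex 470-495, em 515-575 nm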
# GPR7 antag cf: confirmation of human GPR7 antagonists. shares compounds with GPR7 antagonist. GPR7-expressing cells, calcium fluorescence antagonist mode. inhibition, % at 4.4 µM. 52% of 2,400 active. AID 1952; in the data active means inhibition above about 24%;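 further: stimulated with the GPR7 agonist NPW; 0% = agonist plus vehicle and 100% = vehicle alone without agonist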
# MCHR1 antag: MCHR1 (human) antagonism in GPR7 counter-screen; shares compounds with GPR7 antagonist; MCHR1-expressing cells, fluorescence antagonist assay; inhibition, % at 4.4 µM; 62% of 2,400 active; AID 2148;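 further: 0% = vehicle with agonist and 100% = vehicle without agonist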
# nonsel antag count: nonselective antagonism, TAAR1 counter-screen | shares compounds with TAAR1 antagonist | counterscreen cell line, calcium fluorescence, antagonist mode | inhibition, % at 3 µM | 77% of 2,400 active;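 further: CHO-Ga16 host cells stimulated with ATP at an EC80 level; 0% = agonist EC80 plus vehicle and 100% = vehicle without agonist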
# TAAR1 antag conf: human TAAR1 antagonism, confirmed; shares compounds with TAAR1 antagonist; TAAR1-expressing cells, fluorescence antagonist read-out; inhibition, % at 3 µM; 40% of 2,400 active; in the data active means inhibition above about 49%;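 further: CHO-Ga16 host cells challenged with agonist PEA near its EC80; 0% = agonist at EC80 plus vehicle and 100% = vehicle with no agonist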
# Ga16 nonsel ag: nonselective Ga16 agonist in TAAR1 antagonist counter-screen; shares compounds with TAAR1 antagonist; Ga16-expressing cells, calcium fluorescence, agonist counterscreen; activation, % at 3 µM; 18% of 2,400 active; in the data active means activation above about 12%;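 further: 0% = vehicle wells and 100% = saturating stimulus response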
# TAAR1 ag count: TAAR1 agonism, antagonist counter-screen; 2% of 2,400 active; hTAAR1 cell line, fluorescence activation, agonist mode; shares compounds with TAAR1 antagonist; activation, % at 3 µM; AID 651955; in the data active means activation above about 37%;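 further: CHO cells stably expressing TAAR1 with calcium dye readout; 0% = DMSO vehicle and 100% = full agonist response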
# Active calls of the source: *; · = no result given. Unless noted, no stated cut-off is given here; in the data, active means inhibition above about 22%; inactive means the rest.
SMILES,TAAR1 agonist,LANA-H2A inh,GPR7 antagonist,TAAR1 antagonist,TRPML3 agonist,TRPN1 ag,GPR7 antag cf,MCHR1 antag,others
CN(CCOc1ccc(Cl)cc1)CC(=O)Nc1ccc(OC(F)F)cc1,-1.4,-2.5,38.7*,6.8,·,·,9.7,14.7,
O=C(O)c1ccccc1NC(c1ccccc1)c1ccc(Cl)cc1 (stereo not given),-4.3,3.9,-8.3,-22.2,·,·,·,·,
Cc1c(C(=O)N2CCN(Cc3ccc4c(c3)OCO4)CC2)sc2ncnc(N3CCN(c4ccccc4F)CC3)c12,4.5,-9.1,75.2*,77.3*,·,·,54.5*,81.7*,nonsel antag count=34.2*;TAAR1 antag conf=50.4*;Ga16 nonsel ag=8.1;TAAR1 ag count=5.3
COc1ccccc1N(CC(=O)NCCSc1ccccc1)S(C)(=O)=O,1.1,-1.3,0.7,-3.5,-0.1,1.1,·,·,
CCOC(=O)c1cnn2c(C(F)(F)F)cc(-c3ccccc3)nc12,24.0,-0.6,-2.4,19.1,-0.2,-0.4,·,·,
COCCCNC(=O)C[C@H]1C[C@@]2(C(=O)OC)C(=C[C@H](COCc3ccccc3)O[C@@H]2C)N(Cc2ccc3c(c2)OCO3)C1=O,0.2,·,·,-18.7,·,·,·,·,
CC(C)C(c1nnnn1Cc1ccc(F)cc1)N1CCN(Cc2ccc3c(c2)OCO3)CC1 (stereo not given),7.3,2.7,26.7*,8.2,-0.5,-0.7,5.9,24.9*,
CN(CCOc1ccccc1)C(=S)Nc1ccc(OC(F)F)cc1,8.0,-9.0,30.9*,-3.0,·,·,14.7,32.0*,
O=C(Nc1nc(-c2ccccc2)cs1)c1ccccc1NS(=O)(=O)c1ccc(F)cc1,3.9,-1.4,23.9*,69.7*,11.4,16.1,41.8*,60.3*,nonsel antag count=57.6*;TAAR1 antag conf=67.7*;Ga16 nonsel ag=10.4;TAAR1 ag count=3.7
COC(=O)CC#C[C@H](C)[C@@H](NS(=O)(=O)c1ccc([N+](=O)[O-])cc1)C(C)(C)C,-1.5,·,·,-6.1,·,·,·,·,
CCOC(=O)c1c(-c2ccc(-c3ccccc3)cc2)csc1NC(=O)CNCCN(C)C,14.7,1.8,33.9*,23.3,·,·,59.8*,75.0*,
CCN1CCN(Cc2ccc(NC(=O)c3ccc(C)c(NC(=O)C(=O)c4c[nH]c5ccccc45)c3)cc2C(F)(F)F)CC1,20.7,3.4,35.9*,78.5*,·,·,60.9*,74.1*,nonsel antag count=45.8*;TAAR1 antag conf=47.1;Ga16 nonsel ag=10.6;TAAR1 ag count=10.3
NC(=O)c1c(N)[nH]c(C(=O)c2ccccc2)c1-c1ccccc1,6.8,·,·,-10.9,·,·,·,·,
O=C(NC1CCCC1)C(c1ccsc1)N(Cc1ccco1)C(=O)Cc1cccs1 (stereo not given),1.4,5.8,43.9*,9.1,-0.5,-1.1,43.1*,30.9*,
CN(C(=O)c1ccc(S(=O)(=O)NC2CCCC2)cc1)C1CCCCC1,18.4,-5.4,29.8*,11.3,3.1,11.7,45.7*,21.5*,
CC(OC(=O)c1cc2sccc2n1C)C(=O)NCc1ccc2c(c1)OCO2 (stereo not given),12.2,-2.6,9.0,14.0,-0.2,0.4,·,·,
O=C(Nc1ccccc1)[C@@H]1[C@@H]2C(=O)N(c3ccc(F)cc3)C(=O)[C@@H]2[C@H]2C=CC=NN21,15.7,0.4,26.8*,0.3,-0.5,-1.1,9.1,0.1,
CC(NC(=O)c1ccc(C#N)cc1)C1CC2CCC1C2 (stereo not given),-2.8,-6.0,23.4*,13.6,·,·,-4.2,13.2,
CCn1cc(C(=O)NC(C)C23CC4CC(CC(C4)C2)C3)cn1 (stereo not given),-1.4,5.4,3.1,5.1,1.1,1.9,·,·,
